ChEMBL document CHEMBL5236607, “Membrane-Active Cyclic Amphiphilic Peptides: Broad-Spectrum Antibacterial Activity Alone and in Combination with Antibiotics” (J Med Chem, 2022)
Calls of active or inactive are those of the source. The rule behind the calls is not given here. Bridge positions count the residues as written; N and C are the ends. Square brackets hold non-standard residues; d marks the D form. Peptide text beside a SMILES is read from it. * marks the point of attachment. X1 = CC[C@H](C)CCCCC(=O)*; Dab = NCC[C@H](N)C(=O)O

How the values were obtained:
Escherichia coli [1] = assay: Induction of resistance development in Escherichia coli ATCC BAA-2452 assessed as increase in MIC by microtiter plate reader assay; format: functional, organism-based
Outline: (§1)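 Serial passage resistance assay with 2-fold microdilution MICs in 96-well plates. Each passage takes the well with the highest concentration still permitting growth, adjusts it to 0.5 McFarland, and dilutes it to a final 5 × 10^5 CFU/mL for the next passage. Eighteen passages; MIC recorded at each. Triplicate.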

Staphylococcus aureus [2] = assay: Induction of resistance development in methicillin resistant Staphylococcus aureus ATCC BAA-1556 assessed as increase in MIC by microtiter plate reader assay; format: functional, organism-based; outline: as §1
Staphylococcus aureus [3] = assay: Induction of resistance development in Staphylococcus aureus ATCC 29213 assessed as increase in MIC by microtiter plate reader assay; format: functional, organism-based; outline: as §1
Escherichia coli [4] = assay: Induction of resistance development in Escherichia coli ATCC 25922 assessed as increase in MIC by microtiter plate reader assay; format: functional, organism-based
[5] = Hemolytic activity in human RBC incubated for 2 hrs by spectrophotometric assay; format: toxicity, cell-based, Erythrocyte; details: human red blood cells (RBC)
Outline: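 Human RBCs with buffy coat removed, washed in PBS pH 7.4. Two-fold peptide dilutions in PBS mixed 1:1 with 4% (v/v) RBC suspension. Incubation 2 h at 37 °C without agitation, then centrifugation. Supernatant hemoglobin read at 567 nm. PBS set 0% and 1% Triton X-100 set 100% lysis. Triplicate.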

[6] = Therapeutic index, ratio of HC50 for human RBC to MIC for methicillin resistant Staphylococcus aureus ATCC BAA-1556
Outline: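 Human RBCs washed in PBS pH 7.4 and mixed 1:1 with two-fold peptide dilutions (4% v/v suspension), 2 h at 37 °C. Hemoglobin in supernatant read at 567 nm against PBS (0%) and 1% Triton X-100 (100%). HC50 is the concentration giving 50% hemolysis. Index is HC50 divided by MIC against MRSA.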

[7] = Membrano-lytic effect in mammalian membrane mimic DOPC/cholesterol (10:1) large unilamellar vesicles assessed as calcein leakage measured at 50 microg/ml measured after 100 mins by multimode microplate reader assay; format: cell membranes; details: dose 50.0 µg/ml
Outline: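 Calcein (70 mM) loaded into extruded 100 nm LUVs: DOPC:DOPG 7:3 (w/w) as the bacterial mimic, DOPC/cholesterol 10:1 (w/w) as the mammalian mimic. Free dye removed by gel filtration. Liposomes at 40 μM final lipid in PBS mixed 1:1 with peptide (5–50 μg/mL). Fluorescence (ex 490/em 520 nm) read every 10 min for 100 min; Triton X-100 defines 100% release. Triplicate.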

Escherichia coli [8] = assay: Antibacterial activity against Escherichia coli ATCC 25922 after 24 hrs by microbroth dilution method; format: functional
Staphylococcus aureus [9] = assay: Antibacterial activity against methicillin resistant Staphylococcus aureus ATCC BAA-1556 after 24 hrs by microbroth dilution method; format: functional
Klebsiella pneumoniae [10] = assay: Antibacterial activity against imipenem resistant Klebsiella pneumoniae ATCC BAA-1705 after 24 hrs by microbroth dilution method; format: functional
Pseudomonas aeruginosa [11] = assay: Antibacterial activity against Pseudomonas aeruginosa ATCC […] after 24 hrs by microbroth dilution method; format: functional
Pseudomonas aeruginosa [12] = assay: Antibacterial activity against Pseudomonas aeruginosa ATCC […] incubated for 24 hrs by checkerboard assay; format: functional
Staphylococcus aureus [13] = assay: Antibacterial activity against methicillin resistant Staphylococcus aureus ATCC BAA-1556 incubated for 24 hrs by checkerboard assay; format: functional
Klebsiella pneumoniae [14] = assay: Antibacterial activity against Klebsiella pneumoniae ATCC BAA-1705 incubated for 24 hrs by checkerboard assay; format: functional

Compound: CC[C@H](C)CCCCC(=O)N[C@@H](CCN)C(=O)N[C@H](C(=O)N[C@@H](CCN)C(=O)N[C@H]1CCNC(=O)[C@H]([C@@H](C)O)NC(=O)[C@H](CCN)NC(=O)[C@H](CCN)NC(=O)[C@H](CC(C)C)NC(=O)[C@@H](Cc2ccccc2)NC(=O)[C@H](CCN)NC1=O)[C@@H](C)O (X1-[Dab]T[Dab][Dab][Dab][dF]L[Dab][Dab]T; lactam 4-C)
- Activity (Escherichia coli [1]): Active
- Activity (Staphylococcus aureus [2]): Active
- Activity (Staphylococcus aureus [3]): Active
- Activity (Escherichia coli [4]): Active

Compound: N=C(N)NCCC[C@@H]1NC(=O)[C@H](CCCNC(=N)N)NC(=O)[C@H](CCCNC(=N)N)NC(=O)[C@H](Cc2c[nH]c3ccccc23)NC(=O)[C@H](Cc2c[nH]c3ccccc23)NC(=O)[C@H](Cc2c[nH]c3ccccc23)NC(=O)[C@H](Cc2c[nH]c3ccccc23)NC(=O)[C@H](Cc2c[nH]c3ccccc23)NC(=O)[C@H](CCCNC(=N)N)NC1=O
- HC50 at 2 h [5]: 100 µg/mL
- TI [6]: 12.5

Compound: CCCCCCCCCC(=O)N[C@@H](Cc1c[nH]c2ccccc12)C(=O)N[C@H](CC(N)=O)C(=O)N[C@@H](CC(=O)O)C(=O)N[C@@H]1C(=O)NCC(=O)N[C@@H](CCCN)C(=O)N[C@@H](CC(=O)O)C(=O)N[C@H](C)C(=O)N[C@@H](CC(=O)O)C(=O)NCC(=O)N[C@H](CO)C(=O)N[C@@H]([C@H](C)CC(=O)O)C(=O)N[C@@H](CC(=O)c2ccccc2N)C(=O)O[C@@H]1C
- Activity (Escherichia coli [1]): Active
- Activity [7]: 7%
- Activity (Staphylococcus aureus [2]): Active
- Activity (Staphylococcus aureus [3]): Active
- Activity (Escherichia coli [4]): Active

Compound: O=C(O)c1cn(C2CC2)c2cc(N3CCNCC3)c(F)cc2c1=O
- Activity (Escherichia coli [1]): Active
- Activity (Staphylococcus aureus [2]): Active
- Activity (Staphylococcus aureus [3]): Active

Compound: N=C(N)NCCC[C@@H]1NC(=O)[C@H](CCCNC(=N)N)NC(=O)[C@H](CCCNC(=N)N)NC(=O)[C@H](Cc2c[nH]c3ccccc23)NC(=O)[C@H](Cc2c[nH]c3ccccc23)NC(=O)[C@H](Cc2c[nH]c3ccccc23)NC(=O)[C@H](Cc2c[nH]c3ccccc23)NC(=O)[C@H](Cc2c[nH]c3ccccc23)NC(=O)[C@H](Cc2c[nH]c3ccccc23)NC(=O)[C@H](CCCNC(=N)N)NC(=O)[C@H](CCCNC(=N)N)NC1=O (cyclo(RRRRRWWWWWW))
- MIC (Escherichia coli [8]): > 256 µg/mL
- TI [6]: > 0.54
- MIC (Staphylococcus aureus [9]): > 256 µg/mL
- MIC (Klebsiella pneumoniae [10]): > 256 µg/mL
- MIC (Pseudomonas aeruginosa [11]): > 256 µg/mL

Compound: N=C(N)NCCC[C@@H]1NC(=O)[C@H](CCCNC(=N)N)NC(=O)[C@H](CCCNC(=N)N)NC(=O)[C@H](Cc2c[nH]c3ccccc23)NC(=O)[C@H](Cc2c[nH]c3ccccc23)NC(=O)[C@H](Cc2c[nH]c3ccccc23)NC(=O)[C@H](Cc2c[nH]c3ccccc23)NC(=O)[C@H](Cc2c[nH]c3ccccc23)NC(=O)[C@H](Cc2c[nH]c3ccccc23)NC(=O)[C@H](Cc2c[nH]c3ccccc23)NC(=O)[C@H](CCCNC(=N)N)NC1=O (cyclo(RRRRWWWWWWW))
- TI [6]: 0.23
- MIC (Pseudomonas aeruginosa [11]): > 256 µg/mL

Compound: N=C(N)NCCC[C@@H]1NC(=O)[C@H](CCCNC(=N)N)NC(=O)[C@H](Cc2c[nH]c3ccccc23)NC(=O)[C@H](Cc2c[nH]c3ccccc23)NC(=O)[C@H](Cc2c[nH]c3ccccc23)NC1=O (cyclo(RRWWW))
- TI [6]: 3.75

Compound: N=C(N)NCCC[C@@H]1NC(=O)[C@H](CCCNC(=N)N)NC(=O)[C@H](CCCNC(=N)N)NC(=O)[C@H](Cc2c[nH]c3ccccc23)NC(=O)[C@H](Cc2c[nH]c3ccccc23)NC(=O)[C@H](Cc2c[nH]c3ccccc23)NC(=O)[C@H](Cc2c[nH]c3ccccc23)NC(=O)[C@H](Cc2c[nH]c3ccccc23)NC(=O)[C@H](Cc2c[nH]c3ccccc23)NC(=O)[C@H](Cc2c[nH]c3ccccc23)NC(=O)[C@H](CCCNC(=N)N)NC(=O)[C@H](CCCNC(=N)N)NC1=O (cyclo(RRRRRWWWWWWW))
- MIC (Escherichia coli [8]): > 256 µg/mL
- TI [6]: > 0.45
- MIC (Staphylococcus aureus [9]): > 256 µg/mL
- MIC (Klebsiella pneumoniae [10]): > 256 µg/mL
- MIC (Pseudomonas aeruginosa [11]): > 256 µg/mL

Compound: N=C(N)NCCC[C@@H]1NC(=O)[C@H](CCCNC(=N)N)NC(=O)[C@H](CCCNC(=N)N)NC(=O)[C@H](CCCNC(=N)N)NC(=O)[C@H](Cc2c[nH]c3ccccc23)NC(=O)[C@H](Cc2c[nH]c3ccccc23)NC(=O)[C@H](Cc2c[nH]c3ccccc23)NC(=O)[C@H](Cc2c[nH]c3ccccc23)NC(=O)[C@H](Cc2c[nH]c3ccccc23)NC(=O)[C@H](Cc2c[nH]c3ccccc23)NC(=O)[C@H](Cc2c[nH]c3ccccc23)NC(=O)[C@H](CCCNC(=N)N)NC(=O)[C@H](CCCNC(=N)N)NC(=O)[C@H](CCCNC(=N)N)NC1=O (cyclo(RRRRRRRWWWWWWW))
- TI [6]: 8.75

Compound: C[C@@H](O)[C@H]1C(=O)N2C(C(=O)O)=C(S[C@@H]3CN[C@H](C(=O)N(C)C)C3)[C@H](C)[C@H]12 [MEROPENEM]
- MIC (Pseudomonas aeruginosa [12]): 32 µg/mL
- MIC (Staphylococcus aureus [13]): 32 µg/mL
- MIC (Klebsiella pneumoniae [14]): 256 µg/mL

Compound: N=C(N)NCCC[C@@H]1NC(=O)[C@H](CCCNC(=N)N)NC(=O)[C@H](CCCNC(=N)N)NC(=O)[C@H](Cc2c[nH]c3ccccc23)NC(=O)[C@H](Cc2c[nH]c3ccccc23)NC(=O)[C@H](Cc2c[nH]c3ccccc23)NC(=O)[C@H](Cc2c[nH]c3ccccc23)NC(=O)[C@H](Cc2c[nH]c3ccccc23)NC(=O)[C@H](Cc2c[nH]c3ccccc23)NC(=O)[C@H](CCCNC(=N)N)NC1=O
- TI [6]: 0.59

Compound: N=C(N)NCCC[C@@H]1NC(=O)[C@H](CCCNC(=N)N)NC(=O)[C@H](CCCNC(=N)N)NC(=O)[C@H](CCCNC(=N)N)NC(=O)[C@H](Cc2c[nH]c3ccccc23)NC(=O)[C@H](Cc2c[nH]c3ccccc23)NC(=O)[C@H](Cc2c[nH]c3ccccc23)NC(=O)[C@H](Cc2c[nH]c3ccccc23)NC(=O)[C@H](Cc2c[nH]c3ccccc23)NC(=O)[C@H](Cc2c[nH]c3ccccc23)NC(=O)[C@H](CCCNC(=N)N)NC(=O)[C@H](CCCNC(=N)N)NC(=O)[C@H](CCCNC(=N)N)NC1=O (cyclo(RRRRRRRWWWWWW))
- TI [6]: 5.31
